Assay results reported in ChEMBL document CHEMBL2010780, “Pyridine Carboxamides: Potent Palm Site Inhibitors of HCV NS5B Polymerase” (ACS Med Chem Lett, 2010).
Active and inactive are the calls of the source. The calls are words filed in the database; no cut-off is given here.

Tests used:
[1] = Inhibition of Hepatitis C virus genotype 1b Con1 NS5B Cdelta21 polymerase assessed as incorporation of [33P]-CTP into heteropolymer RNA template after 2 hrs; design: species or system Hepacivirus hominis; details: Con1, 2 h
Method in brief: (§1)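 Each value is the mean of duplicate experiments run on two separate weighings of compound.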

Hepatitis C virus [2] = experiment: Antiviral activity against Hepatitis C virus genotype 1b Con1 infected in human HuH7 cells assessed as inhibition of viral RNA replication after 3 by real time PCR analysis; type: functional, organism-based, Hepacivirus hominis, Huh-7; method in brief: as §1
[3] = Cytotoxicity against human HuH7 cells after 3 days by MTS assay; type: cell-based, Huh-7; method in brief: as §1
Hepatitis C virus [4] = experiment: Ratio of IC50 for Hepatitis C virus genotype 1b Con1 NS5B Cdelta21 polymerase palm site 2 C316N mutant to IC50 for Hepatitis C virus genotype 1b Con1 NS5B Cdelta21 polymerase; design: species or system Hepacivirus hominis
Hepatitis C virus [5] = experiment: Ratio of IC50 for Hepatitis C virus genotype 1b Con1 NS5B Cdelta21 polymerase palm site 2 C316Y mutant to IC50 for Hepatitis C virus genotype 1b Con1 NS5B Cdelta21 polymerase; design: species or system Hepacivirus hominis
Hepatitis C virus [6] = experiment: Ratio of IC50 for Hepatitis C virus genotype 1b Con1 NS5B Cdelta21 polymerase palm site 1 M414T mutant to IC50 for Hepatitis C virus genotype 1b Con1 NS5B Cdelta21 polymerase; design: species or system Hepacivirus hominis
Hepatitis C virus [7] = experiment: Ratio of IC50 for Hepatitis C virus genotype 1b Con1 NS5B Cdelta21 polymerase palm site 1 G554D mutant to IC50 for Hepatitis C virus genotype 1b Con1 NS5B Cdelta21 polymerase; design: species or system Hepacivirus hominis
Hepatitis C virus [8] = experiment: Ratio of IC50 for Hepatitis C virus genotype 1b Con1 NS5B Cdelta21 polymerase thumb site 2 M423T mutant to IC50 for Hepatitis C virus genotype 1b Con1 NS5B Cdelta21 polymerase; design: species or system Hepacivirus hominis
Hepatitis C virus [9] = experiment: Ratio of IC50 for Hepatitis C virus genotype 1b Con1 NS5B Cdelta21 polymerase thumb site 1 P495L mutant to IC50 for Hepatitis C virus genotype 1b Con1 NS5B Cdelta21 polymerase; design: species or system Hepacivirus hominis
Hepacivirus hominis [10] = experiment: Ratio of IC50 for Hepatitis C virus subtype 1b BK NS5B Cdelta21 polymerase to IC50 for Hepatitis C virus genotype 1b Con1 NS5B Cdelta21 polymerase
Hepacivirus hominis [11] = experiment: Ratio of IC50 for Hepatitis C virus subtype 1a H77 NS5B Cdelta21 polymerase to IC50 for Hepatitis C virus genotype 1b Con1 NS5B Cdelta21 polymerase
[12] = test system: Hepatitis C virus genotype 2; experiment: Inhibition of Hepatitis C virus genotype 2 NS5B Cdelta21 polymerase up to 10 uM
[13] = test system: Hepatitis C virus genotype 3; experiment: Inhibition of Hepatitis C virus genotype 3 NS5B Cdelta21 polymerase up to 10 uM
[14] = test system: Hepatitis C virus genotype 4; experiment: Inhibition of Hepatitis C virus genotype 4 NS5B Cdelta21 polymerase up to 10 uM
[15] = Hepatitis C virus, Con1, Huh-7, read-out: EC50

Row | SMILES | IC50 [1] [µM] | CC50 at 72 h [3] [µM] | other results
1 | CC(C)c1ccc(NC(=O)c2ccnnc2)c(N2CCN(c3cnccn3)CC2)c1 | > 20 | – | –
2 | Cc1cnc(N2CCN(c3cc(C(C)C)ccc3NC(=O)c3cccnc3)CC2)s1 | 15 | – | –
3 | CC(C)c1ccc(NC(=O)c2cccnc2)c(N2CCN(c3nsc(Cl)n3)CC2)c1 | 5 | > 10 | EC50 (Hepatitis C virus [2]; [15]): > 10 µM
4 | CC(C)c1ccc(NC(=O)C2CCOC2)c(N2CCN(c3cnccn3)CC2)c1 (stereo not drawn) | 20 | – | –
5 | CC(C)c1ccc(NC(=O)c2cccnc2-c2ccccc2)c(N2CCN(c3cnccn3)CC2)c1 | > 200 | 15 | EC50 (Hepatitis C virus [2]; huh-7): ND(toxic)
6 | CC(C)c1ccc(NC(=O)c2ccnc(NC(=O)C(C)(C)C)c2)c(N2CCN(c3cnccn3)CC2)c1 | > 20 | – | –
7 | CC(C)c1ccc(NC(=O)c2cccnc2)c(N2CCN(c3ccccn3)CC2)c1 | 7.3 | > 50 | EC50 (Hepatitis C virus [2]; [15]): > 50 µM
8 | CC(C)c1ccc(NC(=O)c2cnccc2C(F)(F)F)c(N2CCN(c3cnccn3)CC2)c1 | > 20 | – | –
9 | CC(C)c1ccc(NC(=O)c2cccnc2)c(N2CCN(C(=O)CN(C)C)CC2)c1 | > 200 | – | –
10 | CC(C)c1ccc(NC(=O)C2CCCNC2)c(N2CCN(c3cnccn3)CC2)c1 (stereo not drawn) | > 200 | – | –
11 | CNC(=O)c1c(-c2ccc(F)cc2)oc2cc(N(CCO)S(C)(=O)=O)c(C3CC3)cc12 [NESBUVIR] | – | – | Ratio IC50 (Hepatitis C virus [4]): 3; Ratio IC50 (Hepatitis C virus [5]): 50; Ratio IC50 (Hepatitis C virus [6]): 1.5; Ratio IC50 (Hepatitis C virus [7]): 1; Ratio IC50 (Hepatitis C virus [8]): 1; Ratio IC50 (Hepatitis C virus [9]): 1; Ratio IC50 (Hepacivirus hominis [10]): 6; Ratio IC50 (Hepacivirus hominis [11]): 1; inhibition [12]: inactive; inhibition [13]: inactive; inhibition [14]: inactive
12 | CC(C)c1ccc(NC(=O)c2cccnc2)c(N2CCN(C(=O)Nc3ccccc3)CC2)c1 | > 100 | – | –
13 | CC(C)c1ccc(NC(=O)c2ccsc2)c(N2CCN(c3cnccn3)CC2)c1 | 7 | 28 | EC50 (Hepatitis C virus [2]; [15]): 6.5 µM
14 | CC(C)(C)CC[C@@]1(C)CC(C2=NS(=O)(=O)c3cc(NS(C)(=O)=O)ccc3N2)=C(O)c2ccccc21 | – | – | Ratio IC50 (Hepatitis C virus [4]): 1; Ratio IC50 (Hepatitis C virus [5]): 3; Ratio IC50 (Hepatitis C virus [6]): 1; Ratio IC50 (Hepatitis C virus [7]): 100; Ratio IC50 (Hepatitis C virus [8]): 1; Ratio IC50 (Hepatitis C virus [9]): 1; Ratio IC50 (Hepacivirus hominis [10]): 1; Ratio IC50 (Hepacivirus hominis [11]): 1; inhibition [12]: inactive; inhibition [13]: inactive; inhibition [14]: inactive
15 | O=C(Nc1ccc(Br)cc1N1CCN(c2cnccn2)CC1)c1cccnc1 | > 20 | – | –
16 | CC(C)c1ccc(NC(=O)c2cccnc2)c(N2CCN(c3cncc(-c4ccccc4)n3)CC2)c1 | 17 | – | –
17 | COc1ncccc1C(=O)Nc1ccc(C(C)C)cc1N1CCN(c2cnccn2)CC1 | > 20 | – | –
18 | CC(C)c1ccc(NC(=O)c2cnc3ccccc3c2)c(N2CCN(c3cnccn3)CC2)c1 | 6.7 | 6 | EC50 (Hepatitis C virus [2]; [15]): 1.8 µM
19 | Cc1ccc(C(=O)Nc2ccc(C(C)C)cc2N2CCN(c3cnccn3)CC2)cn1 | 14 | 11 | EC50 (Hepatitis C virus [2]; huh-7): ND(toxic)
20 | CC(C)c1ccc(NC(=O)c2cccc(O)n2)c(N2CCN(c3cnccn3)CC2)c1 | 46 | 17 | EC50 (Hepatitis C virus [2]; huh-7): ND(toxic)
21 | C=C(C)c1ncccc1C(=O)Nc1ccc(C(C)C)cc1N1CCN(c2cnccn2)CC1 | > 200 | – | –

Row | SMILES | IC50 [1] [µM] | CC50 at 72 h [3] [µM] | other results
22 | O=C(Nc1ccc(C2CC2)cc1N1CCN(c2cnccn2)CC1)c1cccnc1 | 12 | – | –
23 | Cc1occc1C(=O)Nc1ccc(C(C)C)cc1N1CCN(c2cnccn2)CC1 | 15 | – | –
24 | Cc1oncc1C(=O)Nc1ccc(C(C)C)cc1N1CCN(c2cnccn2)CC1 | 13 | – | –
25 | Cc1c(F)cc(C(=O)Nc2ccc(C(C)C)cc2N2CCN(c3cnccn3)CC2)cc1F | 5.6 | > 50 | EC50 (Hepatitis C virus [2]; [15]): > 50 µM
26 | CC(C)c1ccc(NC(=O)c2ccccn2)c(N2CCN(c3cnccn3)CC2)c1 | > 20 | – | –
27 | CC(C)c1ccc(NC(=O)c2cncnc2)c(N2CCN(c3cnccn3)CC2)c1 | > 20 | – | –
28 | Cc1ncoc1C(=O)Nc1ccc(C(C)C)cc1N1CCN(c2cnccn2)CC1 | 14 | – | –
29 | Cc1cnc(C(=O)Nc2ccc(C(C)C)cc2N2CCN(c3cnccn3)CC2)cn1 | > 20 | – | –
30 | CCOC(=O)c1ccc(NC(=O)c2cccnc2)c(N2CCN(c3cnccn3)CC2)c1 | > 5 | – | –
31 | Cc1c(F)ccc(F)c1C(=O)Nc1ccc(C(C)C)cc1N1CCN(c2cnccn2)CC1 | 54 | 11 | EC50 (Hepatitis C virus [2]; huh-7): ND(toxic)
32 | CC(C)c1ccc(NC(=O)c2cccnc2)c(N2CCN(C(=O)OC(C)(C)C)CC2)c1 | > 200 | – | –
33 | Cc1csc(N2CCN(c3cc(C(C)C)ccc3NC(=O)c3cccnc3)CC2)n1 | 3.9 | 27 | EC50 (Hepatitis C virus [2]; [15]): 6 µM
34 | CC(C)c1ccc(NC(=O)C2CCOCC2)c(N2CCN(c3cnccn3)CC2)c1 | > 20 | – | –
35 | CC(C)c1ccc(NC(=O)c2cccnc2)c(N2CCN(S(C)(=O)=O)CC2)c1 | > 200 | – | –
36 | CC(C)c1ccc(NC(=O)c2cnc3[nH]ccc3c2)c(N2CCN(c3cnccn3)CC2)c1 | > 20 | – | –
37 | CC(C)c1ccc(NC(=O)c2ccc(C(F)(F)F)nc2)c(N2CCN(c3cnccn3)CC2)c1 | > 20 | – | –
38 | CC(C)c1ccc(NC(=O)c2cccnc2O)c(N2CCN(c3cnccn3)CC2)c1 | > 200 | – | –
39 | Cc1n[nH]cc1C(=O)Nc1ccc(C(C)C)cc1N1CCN(c2cnccn2)CC1 | > 200 | – | –
40 | CNCC(=O)N1CCN(c2cc(C(C)C)ccc2NC(=O)c2cccnc2)CC1 | > 200 | – | –
41 | Cc1nocc1C(=O)Nc1ccc(C(C)C)cc1N1CCN(c2cnccn2)CC1 | > 200 | – | –
42 | Cc1nc(N(C)C)sc1C(=O)Nc1ccc(C(C)C)cc1N1CCN(c2cnccn2)CC1 | 10 | > 10 | EC50 (Hepatitis C virus [2]; [15]): 6.9 µM

The remaining compounds from weak to strong by IC50 [1], led by results:

Row | IC50 [1] [µM] | SMILES | CC50 at 72 h [3] [µM] | other results
43 | 3 | CC(C)c1ccc(NC(=O)c2cccnc2)c(N2CCN(c3cnccn3)CC2)c1 | 54 | EC50 (Hepatitis C virus [2]; [15]): 20 µM
44 | 3 | Cc1nc(Br)sc1C(=O)Nc1ccc(C(C)C)cc1N1CCN(c2cnccn2)CC1 | > 10 | EC50 (Hepatitis C virus [2]; [15]): > 10 µM
45 | 2.5 | CC(C)c1ccc(NC(=O)c2cccnc2)c(N2CCN(c3nccs3)CC2)c1 | > 50 | EC50 (Hepatitis C virus [2]; [15]): > 50 µM
46 | 2.3 | CC(C)c1ccc(NC(=O)c2cccnc2)c(N2CCN(c3ncccn3)CC2)c1 | 37 | EC50 (Hepatitis C virus [2]; huh-7): ND(toxic)
47 | 2.3 | Cc1cncc(C(=O)Nc2ccc(C(C)C)cc2N2CCN(c3cnccn3)CC2)c1 | 13 | EC50 (Hepatitis C virus [2]; huh-7): ND(toxic)
48 | 2.3 | CC(C)c1ccc(NC(=O)c2cccnc2C(F)(F)F)c(N2CCN(c3cnccn3)CC2)c1 | 4.5 | EC50 (Hepatitis C virus [2]; huh-7): ND(toxic)
49 | 2.2 | CC(C)c1ccc(NC(=O)c2cccnc2F)c(N2CCN(c3cnccn3)CC2)c1 | 17 | EC50 (Hepatitis C virus [2]; huh-7): ND(toxic)
50 | 2 | CC(C)c1ccc(NC(=O)c2cccnc2C2CC2)c(N2CCN(c3cnccn3)CC2)c1 | 21 | EC50 (Hepatitis C virus [2]; huh-7): ND(toxic)
51 | 1.5 | Cc1ccnc(N2CCN(c3cc(C(C)C)ccc3NC(=O)c3cccnc3)CC2)n1 | 14 | EC50 (Hepatitis C virus [2]; huh-7): ND(toxic)
52 | 1 | CC(C)c1ccc(NC(=O)c2cccnc2N)c(N2CCN(c3cnccn3)CC2)c1 | 30 | EC50 (Hepatitis C virus [2]; huh-7): ND(toxic)
53 | 1 | CC(C)c1ccc(NC(=O)c2cccnc2)c(N2CCN(c3cncc(C4CC4)n3)CC2)c1 | 1 | EC50 (Hepatitis C virus [2]; huh-7): ND(toxic)
54 | 0.58 | Cc1ncsc1C(=O)Nc1ccc(C(C)C)cc1N1CCN(c2cnccn2)CC1 | 25 | EC50 (Hepatitis C virus [2]; huh-7): ND(toxic)
55 | 0.56 | CC(C)c1ccc(NC(=O)c2cccnc2)c(N2CCN(c3ccncn3)CC2)c1 | 27 | EC50 (Hepatitis C virus [2]; huh-7): ND(toxic)
56 | 0.54 | Cc1c(F)cc(F)cc1C(=O)Nc1ccc(C(C)C)cc1N1CCN(c2cnccn2)CC1 | 20 | EC50 (Hepatitis C virus [2]; huh-7): ND(toxic)
57 | 0.5 | Cc1cncc(N2CCN(c3cc(C(C)C)ccc3NC(=O)c3cccnc3)CC2)n1 | 23 | EC50 (Hepatitis C virus [2]; huh-7): ND(toxic)
58 | 0.16 | Cc1nccc(N2CCN(c3cc(C(C)C)ccc3NC(=O)c3cccnc3)CC2)n1 | 25 | EC50 (Hepatitis C virus [2]; huh-7): ND(toxic)
59 | 0.1 | Cc1ncccc1C(=O)Nc1ccc(C(C)C)cc1N1CCN(c2ccncn2)CC1 | 20 | EC50 (Hepatitis C virus [2]; [15]): 1.1 µM
60 | 0.027 | CSCc1nccc(N2CCN(c3cc(C(C)C)ccc3NC(=O)c3cccnc3C)CC2)n1 | 19 | EC50 (Hepatitis C virus [2]; [15]): 2.2 µM
